What was measured:
[1] = tested on: Canis familiaris; test: Evaluated against tetragastrin stimulated gastric acid secretion in conscious Hiedenhain-pouch dogs at a dose of 0.32 mg/kg, po; assay type: functional; settings: Canis lupus familiaris, Stomach
Summary of the method: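 Beagle Heidenhain-pouch dogs, 8–13 kg, oral dosing. Acid concentration titrated to pH 7 with 0.1 N NaOH; total acid output is volume × concentration. Change is relative to predosing output. ED50 by probit from three or four doses, three or four dogs per dose.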

[2] = target: Histamine H2 receptor (Cavia porcellus) (UniProt P47747); test: H2 receptor antagonistic activity against histamine stimulated chronotropic response in isolated guinea pig right atrium at 1x10E-6 g/mL.; assay type: functional, tissue-based; settings: Cardiac atrium
Summary of the method: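 Guinea pig atrial strip under 0.3–0.6 g tension in Tyrode solution, 30 °C, gassed with 95% O2-5% CO2. Beating rate recorded. Histamine HCl 1 × 10-6 g/mL given; after washout, test compound added (single-concentration screen 1 × 10-6 g/mL) and histamine response compared before and 30 min after dosing. IC50 from three doses by probit analysis, three atria per dose.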

[3] = tested on: Rattus norvegicus; test: Inhibition of histamine stimulated gastric acid secretion in lumen perfused anaesthetized rats after 1 mg/kg intravenous dose; assay type: functional; settings: Stomach
Summary of the method: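 Male SD rats (~250 g), fasted 24 h, urethane 1.25 g/kg ip. Stomach lumen perfused with saline; perfusate titrated with 25 mM NaOH. Histamine infused iv at 3 mg/kg/h. At plateau, compound given iv at 1 mg/kg. Result expressed as maximal inhibition of acid output; n = 2.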

[4] = tested on: Rattus norvegicus; test: Evaluated against aspirin induced gastric lesions in rats after peroral dose of 100 mg/kg; assay type: functional; settings: Stomach, route oral
Summary of the method: (§1)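 Male SD rats (~200 g), fasted 24 h. Test compound given orally in 0.1% MC, then aspirin 200 mg/kg in 0.2 N HCl/0.1% MC (10 mL/kg) orally 30 min later. Rats killed 1 h after aspirin. Ulcer index is the summed lesion length (mm); % inhibition is relative to controls. Seven rats per group for screening; ED50 by probit from three doses, ten rats per dose.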

[5] = tested on: Rattus norvegicus; test: Inhibition of aspirin induced gastric lesions in rats after peroral dose of 32 mg/kg; assay type: functional; settings: Stomach, route oral; summary of the method: as §1
[6] = organism: Canis familiaris; test: animal or person; settings: Canis lupus familiaris, Stomach, po, read-out: Inhibition

Histamine H2 receptor (Cavia porcellus), sequence (P47747 whole entry): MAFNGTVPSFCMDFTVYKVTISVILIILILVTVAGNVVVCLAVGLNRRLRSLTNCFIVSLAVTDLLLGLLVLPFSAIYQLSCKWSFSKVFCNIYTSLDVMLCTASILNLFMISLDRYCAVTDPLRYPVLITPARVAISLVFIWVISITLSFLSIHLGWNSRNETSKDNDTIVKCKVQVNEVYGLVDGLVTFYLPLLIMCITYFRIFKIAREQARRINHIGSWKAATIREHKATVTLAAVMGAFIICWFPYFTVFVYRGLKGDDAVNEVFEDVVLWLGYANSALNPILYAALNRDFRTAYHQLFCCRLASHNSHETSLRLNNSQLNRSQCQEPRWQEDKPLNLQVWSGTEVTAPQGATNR

With `CC(=O)OCC(=O)NCCCOc1cccc(CN2CCCCC2)c1` [ROXATIDINE ACETATE] the inhibition in vivo at 0.32 mg/kg [1] was 58%, the inhibition [2] was 76% and the inhibition in vivo at 1 mg/kg [3] was 84%. It also gave an inhibition in vivo at 100 mg/kg [4] of 31%.

For `CN/C(=N\CCSCc1nc[nH]c1C)NC#N` [CIMETIDINE], the inhibition [2] was 43%, the inhibition in vivo at 32 mg/kg [5] was 33% and the inhibition in vivo at 1 mg/kg [3] was 53%. For the same molecule, the inhibition in vivo at 22 mg/kg [6] was 22%.

Reference: ChEMBL document CHEMBL1127497, “Studies on antiulcer drugs. 7. 2-Guanidino-4-pyridylthiazoles as histamine H2-receptor antagonists with potent gastroprotective effects against nonsteroidal antiinflammatory drug-induced injury” (J Med Chem, 1994)
